A word on the bioavailability: it is dose-corrected exposure relative to a reference, in per cent.

This is an account of results in ChEMBL document CHEMBL4725356, “Discovery of IACS-9439, a Potent, Exquisitely Selective, and Orally Bioavailable Inhibitor of CSF1R” (J Med Chem, 2020).

Data set [1] in a line: Oral bioavailability in cynomolgus monkey at 1 mg/kg and measured up to 24 hrs by LC-MS/MS analysis. The class given is ADME, organism-based, Macaca fascicularis. The conditions noted are these: in vivo. The essentials:
(§1)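 Each species was dosed IV at 0.3 mg/kg and PO as follows: mouse 10 mg/kg, rat 3, dog 3, monkey 1. Plasma PK parameters derived were CL, Vss, IV half-life and oral bioavailability (F%).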

The nature of data set [2]: Oral bioavailability in Sprague-Dawley rat at 3 mg/kg and measured up to 24 hrs by LC-MS/MS analysis. The conditions noted are these: in vivo. In kind it is ADME, organism-based. The essentials: as §1
The nature of data set [3]: Volume of distribution at steady state in Beagle dog at 0.3 mg/kg, iv or 3 mg/kg, po and measured up to 24 hrs by LC-MS/MS analysis. The class given is ADME, organism-based, Canis lupus familiaris. The conditions noted are these: in vivo, read-out: Vdss. The essentials:
as §1

Data set [4] in a line: Volume of distribution at steady state in CD-1 mouse at 0.3 mg/kg, iv or 10 mg/kg, po and measured up to 24 hrs by LC-MS/MS analysis. The class given is ADME, organism-based. The conditions noted are these: in vivo, read-out: Vdss. The essentials: as §1
The nature of data set [5]: Oral bioavailability in Beagle dog at 3 mg/kg and measured up to 24 hrs by LC-MS/MS analysis. In kind it is ADME, organism-based, Canis lupus familiaris. The conditions noted are these: in vivo. The essentials: as §1
Data set [6] can be described thus: Volume of distribution at steady state in cynomolgus monkey at 0.3 mg/kg, iv or 1 mg/kg, po and measured up to 24 hrs by LC-MS/MS analysis. In kind it is ADME, organism-based, Macaca fascicularis. The conditions noted are these: in vivo, read-out: Vdss. The essentials:
as §1

A short description of data set [7]: Oral bioavailability in CD-1 mouse at 10 mg/kg and measured up to 24 hrs by LC-MS/MS analysis. In kind it is ADME, organism-based. The following applies: in vivo. The essentials:
as §1

A short description of data set [8]: Volume of distribution at steady state in Sprague-Dawley rat at 0.3 mg/kg, iv or 3 mg/kg, po and measured up to 24 hrs by LC-MS/MS analysis. The following applies: in vivo, read-out: Vdss. In kind it is ADME, organism-based. The essentials: as §1

As to `COc1cc(OCc2ccnc(Nc3cnn(C)c3)n2)cc2sc(N[C@H]3CCCC[C@@H]3O)nc12`, the bioavailability was determined as 21% in data set [1], 81% in data set [2], 37% in data set [5] and 100% in data set [7]. In addition, the Vd in data set [3] amounted to 3 L/kg; in data set [4], 1 L/kg; in data set [6], 0.45 L/kg; in data set [8] it was 3.4 L/kg.

Consider `Nc1nccc(COc2ccc3nc(N[C@@H]4CCCC[C@H]4O)sc3c2)c1Cl`, for which the bioavailability is 72% in data set [1], 67% in data set [2], 34% in data set [5] and greater than 90% in data set [7]. The Vd in data set [3] was 1.3 L/kg; in data set [4], 1.8 L/kg; in data set [6] it was 0.6 L/kg; in data set [8], 0.75 L/kg.
